“And” between values parts separate entries of the source, which are not always exact repeats. Identical values can stand only once.
Assay: CRRL conjugation kinetics of BQ with methoxyamine by UV–vis spectroscopy
Assay type: physicochemical
Settings: PBS, room temperature
How it was run: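 BQ (200 μM) was reacted with excess methoxyamine (100 mM and other concentrations) in Dulbecco's PBS at room temperature. Readings were taken in quartz cells, starting immediately after mixing. Repeated UV-vis spectra tracked BQ at 248 nm and QO at 320 nm. Both traces were fitted to pseudo-first-order exponentials to give k′, and the slope of k′ versus [methoxyamine] gave the second-order rate constant.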

O=C1C=CC(=O)C=C1 [BQ, benzoquinone]
pseudo-first-order k′ of conversion of BQ to QO (BQ 200 μM, methoxyamine 100 mM, UV–vis (248 and 320 nm)): 4.2 × 10^–3 s^–1 | second-order rate constant k for CRRL conjugation (BQ with CH3ONH2 to QO) (from plot of k′ versus [methoxyamine], UV–vis): 3.4 × 10^–2 (±6.5 × 10^–4) M^–1s^–1 and 3.41 × 10^–2 (±6.5 × 10^–4) M^–1s^–1

Reference: PMC3983135 (Bioconjugate Chemistry, 2014)
